# Rows were chosen to be rich in hits. Some 3% of all compounds tested hit in one or more screens of this group.
# MEKK2 WT-MEK5 – raises or lowers MEK5 binding to wildtype human MEKK2 PB1 domain | binding response (% of control), % at 10 µM | bead flow cytometry, Alexa488-MEK5 binding to MEKK2 WT; actives lie on both sides | 290,000 compounds, 1.1% hits | AID 1531 | Q9Y2U5; in the data active = binding response below about 67% or above about 130%
# Apaf1 inhib – blocks human Apaf-1 apoptosome activity; O14727; reconstituted apoptosome caspase-3 activity, DEVD-Rh110 fluorescence; inhibition, % at 20 µM; 330,000 compounds, 0.71% hits; active = inhibition of at least 40% at 20 µM;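 note: plate controls were DMSO wells for no effect and DEVD-CHO caspase inhibitor wells for full effect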
#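 System – cell-free apoptosome with Apaf-1, procaspase-3 and caspase-9 · Buffer or medium – pH 7.5 Hepes buffer with CHAPS, BSA, DTT · Also added – cytochrome c with DEVD-Rh110 · Times – 30 min compound preincubation, 50 min activation, room temperature · Technique – Rh110 fluorescence intensity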
# MEKK3 PB1 HTS – modulators (inhibitors or enhancers) of MEK5 binding to human MEKK3 PB1 domain; Q99759; bead-based flow cytometry, Alexa488-MEK5 binding to MEKK3; actives lie on both sides; 0 = blocked by unlabeled MEK5, 100 = vehicle; binding response (% of control), % at 10 µM; 290,000 compounds, 1.4% hits;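 active = binding response more than 3 SD above or below the average of its plate-row segment, actives on both sides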;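 note: Alexa488 bead fluorescence after subtracting the streptavidin-only scavenger bead signal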
# UCH37 DUB inh – inhibitors of human deubiquitinating enzyme UCH37; 330,000 compounds, 0.33% hits; purified proteasome/UCH37, Ub-AMC cleavage fluorescence; inhibition, % (concentration not given with the values); Q9Y5K5;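 active = mean inhibition over replicate wells above about 20%, limit read from the data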;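 note: 0% = compound-free wells with enzyme and 100% = wells lacking proteasome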
# Target sequence (Q9Y5K5 whole entry, looked up): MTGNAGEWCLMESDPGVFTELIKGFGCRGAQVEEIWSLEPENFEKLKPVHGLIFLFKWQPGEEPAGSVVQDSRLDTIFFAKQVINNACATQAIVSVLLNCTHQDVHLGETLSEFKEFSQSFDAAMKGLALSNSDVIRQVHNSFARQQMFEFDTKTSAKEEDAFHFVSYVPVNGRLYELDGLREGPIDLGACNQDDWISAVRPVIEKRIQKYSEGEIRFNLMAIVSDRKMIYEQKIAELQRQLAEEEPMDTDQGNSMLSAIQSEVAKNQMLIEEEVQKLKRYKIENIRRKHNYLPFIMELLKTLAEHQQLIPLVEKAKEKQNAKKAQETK
#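 Signal – fluorescence, ex 355 nm, em 460 nm · System – Proteasome-bound UCH37 · Input – 0.15 nM proteasome as dispensed · Timing – 30 min preincubation with enzyme, 25 min cleavage at room temperature · Read-out basis – percent inhibition of cleavage signal versus uninhibited and no-proteasome wells · Medium – Tris-HCl pH 7.4 with ATP-MgCl2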
# UBC13 polyUb – human UBC13 polyubiquitination inhibition. P61088. UBC13 polyubiquitin chain formation, TR-FRET. inhibition, % at 20 µM. 330,000 compounds, 0.47% hits. AID 485273; in the data active = inhibition above about 45%, passing the limit was not always enough
# Target sequence (P61088 whole entry, looked up): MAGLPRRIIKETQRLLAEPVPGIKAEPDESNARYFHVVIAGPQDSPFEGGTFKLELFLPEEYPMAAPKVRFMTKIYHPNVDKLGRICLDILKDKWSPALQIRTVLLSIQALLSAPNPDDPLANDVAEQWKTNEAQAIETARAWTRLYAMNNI
# MEKK2mut PB1 HTS – signal of MEK5 binding to mutant human MEKK2 PB1 domain; bead flow cytometry, Alexa488-MEK5 binding to MEKK2 mutant; percent response, % at 10 µM; 290,000 compounds, 0.35% hits; AID 1530; in the data active = percent response above about 24%, passing the limit was not always enough
# Apaf-1 inh conf – confirmation of Apaf-1 inhibitors; shares compounds with Apaf1 inhib; reconstituted apoptosome, caspase-3 DEVD-Rh110 fluorescence; inhibition, % at 20 µM; 1,800 compounds, 25% hits;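 active = mean inhibition of at least 40% at 20 µM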;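 note: plate controls were DMSO wells for no effect and DEVD-CHO caspase inhibitor control wells for full effect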
# Rh110 interf inh – interferes with Rh110 fluorescence, flagging false Apaf-1 inhibitors; activation (fluorescence interference), % at 20 µM; shares compounds with Apaf1 inhib; 1,800 tested, under 10 active; Rh110 fluorescence interference, quenched caspase reaction;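 active = signal rise of 40% or more at 20 µM, treated as a fluorescence artifact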
# Apaf1 inh interf – Apaf-1 inhibitor counter-screen fluorescence artifact. shares compounds with Apaf1 inhib. fluorescence interference counterscreen, Apaf-1 assay format. IC50, µM. 460 tested, under 10 active; call rule not given here
# The depositor's hits bear a star; . = no result shown.
SMILES,MEKK2 WT-MEK5,Apaf1 inhib,MEKK3 PB1 HTS,UCH37 DUB inh,UBC13 polyUb,MEKK2mut PB1 HTS,Apaf-1 inh conf,Rh110 interf inh,others
CCNC(=O)Oc1ccc[nH]c1=O,104,42*,97,2,-38,7,3,1,
Cc1cc(N)ccc1-n1nc2ccccc2n1,.,-6,.,-31,14,.,.,.,
N#CCCN(C(=O)COC(=O)c1ccc2c(=O)n3c(nc2c1)CCC3)c1ccccc1,102,-5,102,-12,-1,-5,.,.,
CCOC(=O)N1CCc2c(sc3c2C(=O)NC(c2ccccc2)N3)C1 (stereo not given),.,81*,.,-13,-22,.,20,1,
CC1=NN(c2ccc(N)cc2)C(=O)C1,101,53*,100,0,-8,1,9,-6,
Cn1cccc1CC(=O)N/N=C/C(Cl)=C/c1ccccc1,122,4,106,.,-6,22,.,.,
O=C(Nc1ccccn1)c1ccc2ccccc2c1O,105,45*,104,-21,-1,6,5,7,
COc1ccc2noc3c2c1C(=O)c1ccccc1-3,.,78*,.,.,-245,.,44*,-58,Apaf1 inh interf=59*
CCOc1cc(C(c2c(C)[nH][nH]c2=O)c2c(C)[nH][nH]c2=O)ccc1OS(=O)(=O)c1ccc(C)cc1,101,41*,104,18,-1,2,25,19,
CSc1ccc(NC(=O)NCCCN2CCN(c3ccccc3F)CC2)cc1,111,7,97,2,17,7,.,.,
COC1=C(Nc2ccc(C)cc2)C(=O)c2ccccc2C1=O,91,61*,91,5,-135,-3,11,0,
COC(=O)c1cn(-c2nc(C)c3c(n2)CCC3)nn1,77,-10,67,1,-9,-7,.,.,
O=c1cccccc1NCc1ccccc1,96,45*,101,5,-18,-4,7,6,
Cc1ccccc1N=Cc1cccc(O)c1O,93,74*,90,2,-12,-2,9,4,
O=C(c1ccco1)N1CCN(C(=O)c2cn(-c3ccccc3)nc2-c2ccc(F)cc2)CC1,.,72*,.,5,1,.,15,6,
C/C(Cl)=C\Cn1c(O)c(N=NC(N)=S)c2cc(Br)ccc21,85,10,99,4,-7,-8,.,.,
O=C1Nc2cc(Cl)c(Cl)cc2N(O)N1c1cccc(Cl)c1,101,44*,101,4,2,2,13,-2,
CC1=NN(c2ccc(C)c(C)c2)C(=O)/C1=C/c1ccc2c(c1)n(C)c(=O)n2C,104,94*,107,1,-26,0,13,5,
O=C(O)CCCn1c(O)c(C=C2N=c3ccccc3=N2)sc1=S,77,-19,81,9,-4,-8,.,.,
COc1ccccc1C(=O)NCC(=O)N/N=C/c1ccc([N+](=O)[O-])cc1,76,-7,72,.,-22,-11,.,.,
Cn1c(/C=N/Nc2nc3ccccc3[nH]2)nc2ccccc21,104,14,108,.,-40,1,.,.,
CCOC(=O)Cc1nnc(NC(=O)C23CC4CC(CC(C4)C2)C3)s1,80,0,75,0,6,-11,.,.,
O=C(Cc1cc(=O)[nH][nH]1)N/N=C/c1cccc2ccccc12,89,54*,101,.,-11,-7,13,-1,
Cc1cc(C(=O)N/N=C/c2c(C)[nH]n(-c3ccccc3)c2=O)n[nH]1,107,77*,101,.,-10,7,80*,2,Apaf1 inh interf=>100
CCC(=O)Nc1ccc(C(=O)OCC(=O)c2cccs2)cc1,100,-2,101,1,0,2,.,.,
SMILES,MEKK2 WT-MEK5,Apaf1 inhib,MEKK3 PB1 HTS,UCH37 DUB inh,UBC13 polyUb,MEKK2mut PB1 HTS,Apaf-1 inh conf,Rh110 interf inh,others
Cc1ccc2cc(/C=N/NC(=O)[C@H]3C[C@@H]3c3ccccc3)c(Cl)nc2c1,102,7,108,.,-5,2,.,.,
Cc1cccc(CSc2cn(CC(=O)N3CCOCC3)c3ccccc23)c1,113,-1,113,1,9,34,.,.,
COc1cccc2c1C(=O)c1ccc3ccccc3c1C2=O,89,72*,99,2,-8,-7,9,4,
N#CC1=C(N)Oc2n[nH]c(-c3ccccc3)c2C1c1cccnc1 (stereo not given),96,2,97,2,-11,-4,.,.,
C[C@@]12CCC[C@H](O1)[C@@H]([C@H](O)c1ccccc1)O2,.,7,.,0,-6,.,.,.,
COc1ccc(N[C@@H]2CCN3C(=O)c4ccccc4[C@@H]3C[C@H]2O)cc1,.,17,.,1,.,.,.,.,
CN=CC1=C(O)c2ccccc2C1=O,110,-22,107,7,-8,6,.,.,
C[C@@H]1CCC(=O)N(CC[C@H](N=[N+]=[N-])c2ccccc2)CC1,106,-6,103,2,8,-3,.,.,
O=C(Cn1nnc2ccccc21)N/N=C\c1cccs1,107,11,103,.,-11,11,.,.,
CC12COC3(P(=O)(c4ccccc4)c4ccccc4)CC1CCC23CP(=O)(c1ccccc1)c1ccccc1 (stereo not given),95,41*,100,-1,-9,-1,14,8,
CC(=O)N=Cc1c(C)c(C#N)c(=O)n(C)c1O,105,44*,104,2,-13,9,-2,-1,
C=CCN1C=C2C(=O)C(C)(OC(=O)CCC(=O)OC)C(=O)C(Br)=C2C=C1c1ccc(OC)cc1 (stereo not given),-3.0*,67*,80,3,-96,-1,61*,9,Apaf1 inh interf=>100
O=C(Cc1ccc(S(=O)(=O)N2CCCC2)s1)Nc1cccc([N+](=O)[O-])c1,.,-4,.,1,5,.,.,.,
COc1ccc(/C=N/NC(=O)CCn2cnc(-c3ccccc3)c2-c2ccccc2)cc1,106,54*,150*,.,11,2,44*,11,Apaf1 inh interf=>100

# Source: PubChem BioAssay
